Where no end group is shown, it is not given here. [ ]: non-standard residue; d: D form.
Tests used:
[1] = test system: B16F10 tumor-bearing mice; experiment: In vivo distribution after topical application, fluorescence imaging; details: 10 μg per mouse, 1, 3 and 6 hours
Method in brief: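 Mice were anaesthetized and dorsal skin depilated, then DiI-labelled peptide-modified vesicles were applied topically. Whole-body fluorescence was imaged. Tumors and major organs were collected for fluorescence imaging at 6 hours after application.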

[2] = Transdermal delivery of TRAIL, Franz diffusion cells; format: in vitro ADME, mice; details: C57BL/6 mouse skin, ELISA, n = 3
Method in brief: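 Excised C57BL/6 mouse skin was mounted in Franz diffusion cells, with vesicle suspensions (1 μg/ml) in the donor cell. Receptor samples were withdrawn at 0.5, 1, 2, 4, 8, 10 and 24 h and replaced with fresh PBS. TRAIL in the receptor samples was quantified by ELISA.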

[3] = Bioactivity of TRAIL at high temperatures; details: 55 and 60°C, n = 3
[4] = test system: dorsal skin of C57BL/6 mice; experiment: Skin penetration test, fluorescence in skin slices; format: in vivo; details: topical, 10 μg per mouse, 6 hours, fluorescence microscopy
Method in brief: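 C57BL/6 mice, 4 weeks old, were anaesthetised and had their dorsal skin depilated. Once skin had restored full function, GFP-labelled test vesicles or free FITC-BSA were applied topically. After 6 h the mice were killed by cervical dislocation, and treated dorsal skin was collected, washed, paraffin-embedded and cut into 6 μm sections. Penetration depth was observed by fluorescence microscopy.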

[5] = Photothermal response to NIR irritation; format: physicochemical; details: 1 μg/ml, 808 nm NIR 2 W/cm^2 for 3 min, n = 3
B16F10 cells [6] = experiment: qRT-PCR gene levels in treated B16F10 cells; format: cell-based, mouse; details: B16F10, + NIR, n = 3
[7] = test system: B16F10 melanoma in C57BL/6 mice; experiment: Antitumor performance, second wave; format: in vivo; details: NIR 0.6 W/cm^2, within 3 min, thermographic imaging
Method in brief: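 B16F10 cells (3 × 10^6 per mouse) implanted s.c. in right flank of C57BL/6 mice; treatment began at 100 mm3 tumors. Groups (n = 6) got topical ICG-loaded test formulations (0.5 mg OMV/kg). Unabsorbed material was wiped off at 12 h, then the whole tumor was irradiated under anaesthesia at 808 nm, 0.6 W/cm2, 3 min. Tumor sections: TUNEL with proteinase K (20 μg/ml), fluorescein-dUTP 90 min, DAPI counterstain, confocal imaging. Also Fontana-Masson melanin stain, and IHC for cleaved caspase 3, CD63 and S100-β with HRP secondaries and hematoxylin counterstain.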

B16F10 cells [8] = experiment: WB protein levels in treated B16F10 cells or their derived OMVs; format: cell-based, mouse; details: B16F10, + NIR (Fig. 4G)
B16F10 cells [9] = experiment: Peptide binding by flow cytometry, B16F10; format: cell-based, mouse; details: 5 μM peptide, 2 hours, compared with L02 cells
Method in brief: (§1)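 Cells were grown in DMEM with 10% FBS and penicillin/streptomycin at 37°C, 5% CO2. They were seeded at 10^6 per well and cultured 24 h at 37°C. Then 5 μM test peptide was added for 2 h. Cells were washed twice with 4°C PBS, and intracellular fluorescence intensity was read by flow cytometry.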

L02 cells = experiment: Peptide binding by flow cytometry, L02; format: cell-based, human; details: 5 μM peptide, 2 hours, low αvβ3 expression
Method in brief: as §1

[10] = target: αvβ3 integrin on B16F10 melanoma cells (mouse (endogenous in B16F10), UniProt P43406 31-1044; O54890 26-787); experiment: flow cytometry on cells
[11] = target: human recombinant αvβ3 integrin (R&D Systems), NT-647 labelled (human) (UniProt P06756); experiment: MST

αvβ3 integrin on B16F10 melanoma cells, sequence (P43406 31-1044, chain 1 of 2): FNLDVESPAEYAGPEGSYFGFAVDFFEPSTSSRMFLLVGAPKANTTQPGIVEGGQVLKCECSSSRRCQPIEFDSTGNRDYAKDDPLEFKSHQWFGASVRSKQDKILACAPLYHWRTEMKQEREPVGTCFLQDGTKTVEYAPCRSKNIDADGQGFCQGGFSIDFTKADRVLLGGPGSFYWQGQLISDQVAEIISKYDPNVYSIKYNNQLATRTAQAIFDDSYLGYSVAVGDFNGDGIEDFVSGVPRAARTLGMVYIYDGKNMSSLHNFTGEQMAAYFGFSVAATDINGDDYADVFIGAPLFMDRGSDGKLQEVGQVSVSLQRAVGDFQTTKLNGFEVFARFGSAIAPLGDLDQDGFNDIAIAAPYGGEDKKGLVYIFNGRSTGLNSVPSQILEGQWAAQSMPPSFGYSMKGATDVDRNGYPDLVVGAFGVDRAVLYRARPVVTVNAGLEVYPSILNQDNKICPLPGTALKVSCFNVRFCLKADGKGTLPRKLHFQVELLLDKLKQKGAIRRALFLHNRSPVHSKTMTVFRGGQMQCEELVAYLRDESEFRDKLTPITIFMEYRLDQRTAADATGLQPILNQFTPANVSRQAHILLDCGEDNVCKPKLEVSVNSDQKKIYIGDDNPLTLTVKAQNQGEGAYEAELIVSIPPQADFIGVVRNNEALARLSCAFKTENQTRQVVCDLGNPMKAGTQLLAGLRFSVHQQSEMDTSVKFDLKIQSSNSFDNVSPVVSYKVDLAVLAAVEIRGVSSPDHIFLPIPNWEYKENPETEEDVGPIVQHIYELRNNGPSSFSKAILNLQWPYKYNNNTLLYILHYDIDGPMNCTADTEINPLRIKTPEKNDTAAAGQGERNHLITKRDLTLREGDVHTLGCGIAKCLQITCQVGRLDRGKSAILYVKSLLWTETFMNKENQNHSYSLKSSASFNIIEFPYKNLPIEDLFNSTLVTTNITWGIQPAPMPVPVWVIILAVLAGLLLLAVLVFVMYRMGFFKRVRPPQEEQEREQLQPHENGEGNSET
αvβ3 integrin on B16F10 melanoma cells, sequence (O54890 26-787, chain 2 of 2): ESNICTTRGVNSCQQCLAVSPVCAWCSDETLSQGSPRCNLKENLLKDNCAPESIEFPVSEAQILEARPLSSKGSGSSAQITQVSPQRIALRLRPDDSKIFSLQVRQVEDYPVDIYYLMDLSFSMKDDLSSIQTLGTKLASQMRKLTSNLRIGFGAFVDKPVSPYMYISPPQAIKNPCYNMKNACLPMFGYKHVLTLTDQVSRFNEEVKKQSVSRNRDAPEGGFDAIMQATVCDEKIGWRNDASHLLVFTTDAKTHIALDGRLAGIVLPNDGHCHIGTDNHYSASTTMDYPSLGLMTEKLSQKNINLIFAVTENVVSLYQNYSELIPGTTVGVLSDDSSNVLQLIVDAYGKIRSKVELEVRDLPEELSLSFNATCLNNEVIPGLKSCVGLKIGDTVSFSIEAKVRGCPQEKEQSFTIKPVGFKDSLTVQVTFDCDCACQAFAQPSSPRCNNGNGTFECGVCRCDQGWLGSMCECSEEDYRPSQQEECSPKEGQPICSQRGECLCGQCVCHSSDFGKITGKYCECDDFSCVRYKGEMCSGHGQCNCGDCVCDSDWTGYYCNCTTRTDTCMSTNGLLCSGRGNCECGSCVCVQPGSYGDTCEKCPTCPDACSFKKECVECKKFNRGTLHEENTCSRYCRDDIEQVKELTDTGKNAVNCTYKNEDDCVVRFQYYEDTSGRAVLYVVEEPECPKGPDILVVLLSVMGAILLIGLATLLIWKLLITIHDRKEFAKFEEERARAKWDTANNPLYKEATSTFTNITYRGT

Molecule: CCCCCCCCCCCCCCCCCCN1C(=CC=CC2=[N+](CCCCCCCCCCCCCCCCCC)c3ccccc3C2(C)C)C(C)(C)c2ccccc21.[O-][Cl+3]([O-])([O-])[O-] [Dil, 1,1′-dioctadecyl-3,3,3′,3′-tetramethylindocarbocyanine perchlorate]
- fluorescence at tumor site after topical application [1]: Low fluorescent signal

Molecule: TRAIL: Recombinant human tumor necrosis factor related apoptosis-inducing ligand
- transdermal amount of TRAIL [2]: too low to be detected
- bioactivity of TRAIL at high temperatures [3]: No loss of bioactivity

Molecule: FITC-BSA: fluorescein isothiocyanate (FITC)–labeled bovine serum albumin
- penetration through SC, fluorescence in skin slices [4]: incapable of penetrating through SC

Molecule: CC1(C)C(/C=C/C=C/C=C/C=C2\N(CCCCS(=O)(=O)O)c3ccc4ccccc4c3C2(C)C)=[N+](CCCCS(=O)(=O)[O-])c2ccc3ccccc3c21 [ICG, indocyanine green]
- temperature reached from 25°C upon NIR irritation [5]: 35 °C
- c-FLIP mRNA level, decreased to (B16F10 cells [6]): 63%
- survivin mRNA level, decreased to (B16F10 cells [6]): 56%
- temperature of tumor sites [7]: around 32 °C
- increase of cleaved caspase 3 level (B16F10 cells [8]): 2.4 fold
- increase of cleaved caspase 8 level (B16F10 cells [8]): 3.3 fold

Molecule: RhB-RGP: rhodamine B–labeled RGP (RW[code r]NMGGGGIVRRADRAAVP; also: rhodamine B label, position not given here)
- binding to B16F10 cells (B16F10 cells [9]): significantly enhanced
- binding to L02 cells (L02 cells): weak binding

Molecule: RW[code r]NMGGGGIVRRADRAAVP (also: rhodamine B label, position not given here) [rhodamine B-labeled RGP (RhB-RGP)]
- fold fluorescence intensity against RhB-RGD [10]: 6.3 fold

Molecule: RWRNMGGGGIVRRADRAAVP (not fully specified (residue 3); printed as RWrNMGGGGIVRRADRAAVP) [RGP (RWr…), αvβ3 integrin-specific peptide]
- Kd [11]: 1.54 nM

Source: PMC7455490 (Science Advances, 2020)
